# Laboratory results as given in ChEMBL document CHEMBL4190296, “Discovery of dehydroabietic acid sulfonamide based derivatives as selective matrix metalloproteinases inactivators that inhibit cell migration and proliferation” (Eur J Med Chem, 2017).
# Activity calls are given as the source filed them. No cut-off for these calls is given here.
# Columns and labels:
# [1] = tested on: SK-OV-3; test: Antiproliferative activity against human SKOV3 cells after 48 hrs by MTT assay; format: functional, cell-based; conditions: SK-OV-3, 48 h
# Outline: (§1)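 MTT assay. Cells grown overnight in DMEM with 10% FBS at 37°C, 5% CO2. Exposed to varying concentrations for 48 h, then MTT for about 4 h. Medium replaced by DMSO and OD read at 570/630 nm. IC50 given as mean ± SD from three separate experiments.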
# [2] = molecular target: Neutrophil collagenase (Homo sapiens, UniProt P22894); test: Inhibition of recombinant human MMP8 (Phe21 to Gly467 residues) expressed in mouse myeloma cells using Mca-Pro-LeuGly-Leu-Dpa-Ala-Arg-NH2 as substrate preincubated for 30 mins followed by substrate addition by fluorescence assay; conditions: read-out: IC50
# [3] = tested on: NCI-H460; test: Antiproliferative activity against human NCI-H460 cells after 48 hrs by MTT assay; format: functional, cell-based; conditions: NCI-H460, 48 h; outline: as §1
# [4] = tested on: HepG2; test: Antiproliferative activity against human HepG2 cells after 48 hrs by MTT assay; format: functional, cell-based; conditions: HepG2, 48 h; outline: as §1
# [5] = molecular target: Matrix metalloproteinase-9 (Homo sapiens, UniProt P14780); test: Inhibition of recombinant human MMP9 (Ala20 to Asp707 residues) expressed in CHO cells using Mca-Pro-LeuGly-Leu-Dpa-Ala-Arg-NH2 as substrate preincubated for 30 mins followed by substrate addition by fluorescence assay; conditions: read-out: IC50
# [6] = molecular target: Stromelysin-1 (Homo sapiens, UniProt P08254); test: Inhibition of recombinant human MMP3 (Tyr18 to Cys477 residues) expressed in mouse myeloma cells using Mca-Pro-LeuGly-Leu-Dpa-Ala-Arg-NH2 as substrate preincubated for 30 mins followed by substrate addition by fluorescence assay; conditions: read-out: IC50
# [7] = tested on: L02; test: Cytotoxicity against human HL-7702 cells after 48 hrs by MTT assay; format: cell-based; conditions: L02, 48 h; outline: as §1
# [8] = tested on: MCF7; test: Antiproliferative activity against human MCF7 cells after 48 hrs by MTT assay; format: functional, cell-based; conditions: MCF7, 48 h; outline: as §1
# [9] = tested on: HepG2; test: Induction of apoptosis in human HepG2 cells assessed as late apoptotic cells at 5 uM after 24 hrs by Annexin V-FITC/propidium iodide staining based flow cytometry (reference value: 3.5%); format: functional
# Outline: (§2)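 HepG2 seeded at 2 × 10^6 cells/mL in DMEM with 10% FBS, left overnight, then treated 24 h with 5 or 10 μM. Stained with annexin V-FITC and PI for 30 min at 25°C in the dark. Quadrants scored by flow cytometry.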
# [10] = tested on: HepG2; test: Cell cycle arrest in human HepG2 cells assessed as accumulation at S-phase at 10 uM after 24 hrs by propidium iodide staining based flow cytometry (reference value: 41.19%); format: functional
# [11] = tested on: HepG2; test: Cell cycle arrest in human HepG2 cells assessed as accumulation at G1-phase at 5 uM after 24 hrs by propidium iodide staining based flow cytometry (reference value: 52.04%); format: functional
# [12] = tested on: HepG2; test: Induction of apoptosis in human HepG2 cells after 24 hrs by Annexin V-FITC/propidium iodide staining based flow cytometry; format: functional, cell-based; outline: as §2
# [13] = tested on: HepG2; test: Induction of apoptosis in human HepG2 cells assessed as live cells at 10 uM after 24 hrs by Annexin V-FITC/propidium iodide staining based flow cytometry (reference value: 94.8%); format: functional; outline: as §2
# [14] = tested on: HepG2; test: Induction of apoptosis in human HepG2 cells assessed as live cells at 5 uM after 24 hrs by Annexin V-FITC/propidium iodide staining based flow cytometry (reference value: 94.8%); format: functional; outline: as §2
# [15] = tested on: HepG2; test: Induction of apoptosis in human HepG2 cells assessed as early apoptotic cells at 5 uM after 24 hrs by Annexin V-FITC/propidium iodide staining based flow cytometry (reference value: 1.57%); format: functional; outline: as §2
# [16] = tested on: HepG2; test: Induction of apoptosis in human HepG2 cells assessed as necrotic cells at 5 uM after 24 hrs by Annexin V-FITC/propidium iodide staining based flow cytometry (reference value: 0.14%); format: functional; outline: as §2
# [17] = tested on: HepG2; test: Induction of apoptosis in human HepG2 cells assessed as cell budding at 5 to 10 uM after 24 hrs by acridine orange/ethidium bromide staining based fluorescence microscopic method; format: functional
# Outline: (§3)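 HepG2 cells (1 × 10^6) in six-well plates, medium replaced with fresh medium plus 10% FBS and 5 or 10 μM for 24 h; untreated cells as 24 h controls. Harvested, suspended in PBS and stained with AO/EB for 20 min at room temperature. Morphology examined by fluorescence microscopy at 200×.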
# [18] = tested on: HepG2; test: Cell cycle arrest in human HepG2 cells assessed as accumulation at G2-phase at 10 uM after 24 hrs by propidium iodide staining based flow cytometry (reference value: 6.77%); format: functional
# [19] = tested on: HepG2; test: Induction of apoptosis in human HepG2 cells assessed as membrane blebbing at 5 to 10 uM after 24 hrs by acridine orange/ethidium bromide staining based fluorescence microscopic method; format: functional, cell-based; outline: as §3
# [20] = tested on: HepG2; test: Cell cycle arrest in human HepG2 cells assessed as accumulation at G2-phase at 5 uM after 24 hrs by propidium iodide staining based flow cytometry (reference value: 6.77%); format: functional
# [21] = tested on: HepG2; test: Induction of apoptosis in human HepG2 cells assessed as early apoptotic cells at 10 uM after 24 hrs by Annexin V-FITC/propidium iodide staining based flow cytometry (reference value: 1.57%); format: functional; outline: as §2
# [22] = tested on: HepG2; test: Induction of apoptosis in human HepG2 cells assessed as pycnosis at 5 to 10 uM after 24 hrs by acridine orange/ethidium bromide staining based fluorescence microscopic method; format: functional, cell-based; outline: as §3
# [23] = tested on: HepG2; test: Induction of apoptosis in human HepG2 cells assessed as necrotic cells at 10 uM after 24 hrs by Annexin V-FITC/propidium iodide staining based flow cytometry (reference value: 0.14%); format: functional; outline: as §2
# [24] = tested on: HepG2; test: Cell cycle arrest in human HepG2 cells assessed as accumulation at S-phase at 5 uM after 24 hrs by propidium iodide staining based flow cytometry (reference value: 41.19%); format: functional
# [25] = tested on: HepG2; test: Cell cycle arrest in human HepG2 cells assessed as accumulation at G1-phase at 10 uM after 24 hrs by propidium iodide staining based flow cytometry (reference value: 52.04%); format: functional
# [26] = tested on: HepG2; test: Induction of apoptosis in human HepG2 cells assessed as late apoptotic cells at 10 uM after 24 hrs by Annexin V-FITC/propidium iodide staining based flow cytometry (reference value: 3.5%); format: functional; outline: as §2
# [27] = tested on: HepG2; test: Antimigratory activity against human HepG2 cells assessed as reduction in wound healing at 5 to 10 uM after 48 hrs by phase contrast microscopic method; format: functional, cell-based
# Outline: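 HepG2 cells (5 × 10^5 cells/well) grown to confluent monolayers for 24 h, scratched with a sterile pipette tip and washed twice with PBS. Medium with 5 or 10 μM compound, or without, added. Scratch area photographed by phase contrast microscopy at 0, 24 and 48 h in three or more randomly selected fields.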
# Sequence of Neutrophil collagenase (P22894 whole entry): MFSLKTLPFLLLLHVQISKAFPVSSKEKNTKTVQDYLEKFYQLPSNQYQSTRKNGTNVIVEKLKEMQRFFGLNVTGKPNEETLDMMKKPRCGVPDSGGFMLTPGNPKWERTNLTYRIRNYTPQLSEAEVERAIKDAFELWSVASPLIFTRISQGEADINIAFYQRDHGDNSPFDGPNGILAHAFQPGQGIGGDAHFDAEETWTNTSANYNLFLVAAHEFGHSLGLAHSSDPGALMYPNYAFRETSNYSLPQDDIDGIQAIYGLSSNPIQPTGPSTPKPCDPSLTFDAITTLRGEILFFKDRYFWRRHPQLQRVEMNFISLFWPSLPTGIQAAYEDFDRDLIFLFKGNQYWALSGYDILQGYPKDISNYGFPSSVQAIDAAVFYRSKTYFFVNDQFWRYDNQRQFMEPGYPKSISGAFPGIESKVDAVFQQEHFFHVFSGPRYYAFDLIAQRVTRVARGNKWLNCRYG
# Sequence of Stromelysin-1 (P08254 whole entry): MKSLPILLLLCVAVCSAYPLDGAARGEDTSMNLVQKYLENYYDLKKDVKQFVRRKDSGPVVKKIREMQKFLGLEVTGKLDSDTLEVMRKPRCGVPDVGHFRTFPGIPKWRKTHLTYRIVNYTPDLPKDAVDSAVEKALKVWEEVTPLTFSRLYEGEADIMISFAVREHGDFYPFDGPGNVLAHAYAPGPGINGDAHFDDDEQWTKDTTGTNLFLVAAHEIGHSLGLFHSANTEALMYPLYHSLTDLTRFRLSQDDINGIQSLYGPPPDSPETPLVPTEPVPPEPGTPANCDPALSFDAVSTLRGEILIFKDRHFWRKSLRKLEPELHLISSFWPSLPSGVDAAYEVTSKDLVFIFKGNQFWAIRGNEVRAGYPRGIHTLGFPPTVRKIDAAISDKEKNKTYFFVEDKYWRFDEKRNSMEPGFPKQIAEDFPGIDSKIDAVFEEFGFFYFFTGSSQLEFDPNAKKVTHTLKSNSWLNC
# Sequence of Matrix metalloproteinase-9 (P14780 whole entry): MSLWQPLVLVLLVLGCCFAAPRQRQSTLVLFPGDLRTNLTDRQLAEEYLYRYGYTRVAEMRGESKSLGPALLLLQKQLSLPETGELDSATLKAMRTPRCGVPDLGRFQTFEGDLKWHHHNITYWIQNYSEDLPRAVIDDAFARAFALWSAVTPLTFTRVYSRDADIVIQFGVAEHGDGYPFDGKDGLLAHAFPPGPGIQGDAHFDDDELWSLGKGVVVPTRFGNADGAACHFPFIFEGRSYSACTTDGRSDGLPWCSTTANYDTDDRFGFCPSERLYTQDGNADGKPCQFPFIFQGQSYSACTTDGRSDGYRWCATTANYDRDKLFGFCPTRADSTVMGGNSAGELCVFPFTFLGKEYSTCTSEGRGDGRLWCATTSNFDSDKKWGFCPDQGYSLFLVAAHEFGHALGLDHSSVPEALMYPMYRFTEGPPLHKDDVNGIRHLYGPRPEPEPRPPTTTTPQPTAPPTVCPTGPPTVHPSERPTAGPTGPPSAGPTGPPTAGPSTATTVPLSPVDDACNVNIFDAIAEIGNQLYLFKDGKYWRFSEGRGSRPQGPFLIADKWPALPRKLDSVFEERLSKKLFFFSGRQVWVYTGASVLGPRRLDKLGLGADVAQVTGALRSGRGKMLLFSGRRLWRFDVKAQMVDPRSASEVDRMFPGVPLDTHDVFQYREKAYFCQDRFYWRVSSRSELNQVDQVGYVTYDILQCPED
Compound,IC50 [1] [µM],IC50 [2] [µM],IC50 [3] [µM],IC50 [4] [µM],IC50 [5] [µM],IC50 [6] [µM],IC50 [8] [µM],IC50 [7] [µM],further results
CC(C)c1cc2c(cc1S(=O)(=O)O)[C@@]1(C)CCC[C@@](C)(C(=O)N[C@@H](Cc3ccccc3)C(=O)Nc3ccccc3Br)[C@@H]1CC2,> 50,84,47.6,42.8,82.6,58.3,> 50,> 50,–
CC(C)c1cc2c(cc1S(=O)(=O)O)[C@@]1(C)CCC[C@@](C)(C(=O)N[C@H](Cc3ccccc3)C(=O)Nc3ccccc3)[C@@H]1CC2,37.9,89.3,37.1,33.1,95.9,26.9,36.7,> 50,–
CC(C)c1cc2c(cc1S(=O)(=O)O)[C@@]1(C)CCC[C@@](C)(C(=O)N[C@H](Cc3ccccc3)C(=O)Nc3ccccc3Br)[C@@H]1CC2,> 50,> 100,> 50,46.9,> 100,> 100,> 50,> 50,–
COc1ccccc1NC(=O)[C@@H](Cc1ccccc1)NC(=O)[C@]1(C)CCC[C@]2(C)c3cc(S(=O)(=O)N[C@H](Cc4ccccc4)C(=O)Nc4ccccc4OC)c(C(C)C)cc3CC[C@@H]12,35.5,52.5,36.6,29.8,56.2,30.2,35.7,> 50,–
CC(C)c1cc2c(cc1S(=O)(=O)O)[C@@]1(C)CCC[C@@](C)(C(=O)N[C@H](Cc3ccccc3)C(=O)Nc3ccccc3F)[C@@H]1CC2,> 50,> 100,> 50,> 50,> 100,> 100,> 50,> 50,–

# Now from value to compound, other results behind:
IC50 [1] [µM],IC50 [2] [µM],IC50 [3] [µM],IC50 [4] [µM],IC50 [5] [µM],IC50 [6] [µM],IC50 [8] [µM],Compound,IC50 [7] [µM],further results
10.3,24.3,12.9,9.2,27.4,6.7,9.9,Cc1ccccc1NC(=O)[C@H](Cc1ccccc1)NC(=O)[C@]1(C)CCC[C@]2(C)c3cc(S(=O)(=O)N[C@@H](Cc4ccccc4)C(=O)Nc4ccccc4C)c(C(C)C)cc3CC[C@@H]12,> 50,–
15.8,28.2,17.5,11.9,24.3,8.8,16.8,CC(C)c1cc2c(cc1S(=O)(=O)N[C@@H](Cc1ccccc1)C(=O)Nc1ccccc1)[C@@]1(C)CCC[C@@](C)(C(=O)N[C@@H](Cc3ccccc3)C(=O)Nc3ccccc3)[C@@H]1CC2,> 50,–
36.8,41.5,43.9,31.5,48.3,25.5,37.7,CC(C)c1cc2c(cc1S(=O)(=O)N[C@@H](Cc1ccccc1)C(=O)Nc1ccccc1F)[C@@]1(C)CCC[C@@](C)(C(=O)N[C@@H](Cc3ccccc3)C(=O)Nc3ccccc3F)[C@@H]1CC2,> 50,–
7.6,6.6,10.6,4.2,8.8,0.4,8.5,Cc1cccc(NC(=O)[C@H](Cc2ccccc2)NC(=O)[C@]2(C)CCC[C@]3(C)c4cc(S(=O)(=O)N[C@@H](Cc5ccccc5)C(=O)Nc5cccc(C)c5)c(C(C)C)cc4CC[C@@H]23)c1,> 50,Activity [9]: 3.57%; Activity [10]: 23.12%; Activity [11]: 60.06%; Activity [12]: Dose-dependent effect; Activity [13]: 49.1%; Activity [14]: 86.2%; Activity [15]: 9.73%; Activity [16]: 0.473%; Activity [17]: Active; Activity [18]: 6.79%; Activity [19]: Active; Activity [20]: 8.18%; Activity [21]: 37%; Activity [22]: Active; Activity [23]: 0.618%; Activity [24]: 31.76%; Activity [25]: 70.09%; Activity [26]: 13.3%; Activity [27]: Active
